# Assay outcomes from PubChem BioAssay.
# Compounds with a hit are over-represented: about 2.1% of the library has one in this group of screens.
# MT stabilizer – microtubule stabilizers in HeLa cells | AID 2205 | 0.83% of 200,000 active | % tubulin-high responders, % at 10 µM | HeLa tubulin immunostaining HCS, 24 h; share of cells brighter than vehicle mean+2SD;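 active means plate Z-score above 3 for both tubulin-high and condensed-nucleus cell shares, with cell loss under 80%, at 10 µM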;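 further: anti alpha tubulin signal scored within the nucleus-defined area of each cell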
# bCat nuc transl – modulators of beta-catenin nuclear translocation; nuclear translocation activity, % at 5 µM; HeLa beta-catenin nuclear translocation, immunofluorescence imaging; AID 1665; 0.3% of 190,000 active;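 active means nuclear translocation activity above 50% at 5 µM, with a well cell count of 50 or more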;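 further: per-cell ratio of nuclear to cytoplasmic median beta-catenin stain intensity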
#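 Read-out: Nuclear/cytoplasmic beta-catenin signal ratio, % activation | Assay system: Human HeLa cell line | Times: 24 h compound exposure at 37°C, 5% CO2 | Signal: Fluorescence imaging of beta-catenin antibody stain plus DAPI | Dosing: 5 µM primary, 0.02–20 µM confirmation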
# Dynein transport – blocks dynein driven cargo transport along microtubules | 3617.4 mouse cells, GR-EGFP nuclear translocation imaging; test concentration mostly 20 µM; stimulated with dexamethasone, 1 µM; hits give low values | z-score, hits read low | 0.47% of 220,000 active;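 active means plate z-score of nuclear minus cytoplasmic receptor signal below a set negative limit, without overly bright fluorescence or cell loss, cut at about -3.5 in these data, passing the limit was not always enough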;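 further: z-score of nuclear minus cytoplasmic ring GR-EGFP intensity difference per well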
#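 medium = tetracycline-free induction medium containing charcoal-stripped FBS | probe or stimulus = dexamethasone, 1.0 µM final | timing = 48 h induction, then 1 h compound, then 30 min agonist, 37 °C | detection = automated 10x imaging of fixed Hoechst-stained cells | read-out basis = nuclear versus cytoplasmic GR-EGFP signal, averaged per well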
# Hsp70 activator – Hsp70 transcriptional activation, primary screen; HeLa Hsp70 promoter luciferase reporter, luminescence; scaled: vehicle 0, proteasome-inhibitor control 100%; activation, % at 10 µM; 0.04% of 200,000 active; AID 1203;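 active means activation above the mean across all tested compounds plus 3 SD, cutoff set per campaign, cut at about 5.5% in these data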
# Autophagy HCS – autophagy modulation, high-content screen | MEF GFP-LC3 puncta imaging; test concentration mostly 10 µM | calls only at 10 µM (by protocol) | 0.98% of 190,000 active;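 active means percentage of spot-positive cells more than 3 SD above its plate mean, without a fluorescence outlier flag or 80% toxicity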
# Hits are given with their value; - = inactive; . = no result shown; + = active, no number.
SMILES,MT stabilizer,bCat nuc transl,Dynein transport,Hsp70 activator,Autophagy HCS
COc1ccc(OC)c(C2=NOC(C(=O)NCc3ccco3)C2)c1 (stereo not drawn),21.1,.,-,-,-
O=C(N/N=C/C1=C(N2CCOCC2)C(=C\c2ccccc2)/CC1)Nc1ccccc1,-,-,-,-,-
CC1=CC2=NC(=O)/C(=C\c3ccc(-c4ccc(Cl)cc4)o3)C(=N)N2O1,-,-,-,-,+
Cc1nc2c(C)cccc2cc1C(=O)N/N=C/c1ccc(N(C)C)cc1,40,-,-,-,-
O=C(Nc1ccc(F)c([N+](=O)[O-])c1)C(=O)c1c(O)[nH]c2ccccc12,-,-,-,-,-
CCOC(=O)CS(=O)(=O)c1nc(-c2ccccc2)cc(C(F)(F)F)n1,-,-,-,-,-
Cc1cc(C)c2nc(/N=C(\N)NC(=O)c3ccccc3)nc(C)c2c1,.,-,-,.,.
Cc1ccc(NC2=C(CC(=O)O)C(c3ccccc3)N(c3ccc(C)cc3)C2=O)cc1 (stereo not drawn),12.3,-,-,-,-
CSc1nc(SCC(=O)NCc2ccco2)c2c3c(sc2n1)COC(C)(C)C3,34.7,-,-,-,-
O=C(Nc1ccc(N2CCCC2)cc1)c1cccc(F)c1,43,.,-,-,-
Cc1ccc2nc3sc(C(=O)N4CCCc5ccccc54)c(N)c3cc2c1,28.1,-,-,-,-
COc1ccc(CNC(=O)C(C#N)c2nc3ccccc3nc2N2CCCC2)cc1 (stereo not drawn),-,-,-,-,+
CCC1=Nc2cc(C(=O)NCc3cccnc3)ccc2Sc2ccc(C)cc21,.,64,-,.,.
N=c1sccn1CC(=O)Nc1ccc(SC(F)F)cc1,-,-,-,-,+
COc1ccc(-c2[nH]ncc2N=Nc2ccccc2)cc1,19,89,-,-,-
COc1ccc(-c2nc3ccccc3nc2-c2ccccc2)cc1,-,-,-,-,-
CCOc1ccccc1C(=O)NC(C)c1ccc2c(c1)OCO2 (stereo not drawn),42.2,-,-,-,-
O=C(Nc1ccc(S(=O)(=O)N2CCCC2)cc1)C1CCCN1C(=O)c1cccs1 (stereo not drawn),-,-,-,-,-
COc1ccc2nc(N3C(=O)/C(=C/c4ccc(Cl)cc4)NC3=S)sc2c1,-,-,-,-,+
Cc1cc2cc(CN(CC3CCCO3)C(=S)Nc3ccccc3)c(=O)[nH]c2cc1C (stereo not drawn),14,-,-,-,-
CCOc1ccc(/C=C/C(O)=C2/C(=O)N(C)C3(C)CC2c2ccccc2O3)cc1OC (stereo not drawn),14.8,-,-,-,-
Cc1c(NC(=O)c2cc3c(s2)-c2ccccc2OC3)cccc1[N+](=O)[O-],-,-,-,-,+
COc1cccc(C2CC(=O)Nc3cc4c(cc32)OCCO4)c1OC(C)C (stereo not drawn),-,-,-,-,-
O=C(NCc1ccco1)C1CC(c2ccccc2C(F)(F)F)=NO1 (stereo not drawn),.,-,-,.,.
O=C(O)COc1ccccc1/C=N/NC(=O)CSc1nnc(SCc2ccccc2)s1,.,-,-,.,.
SMILES,MT stabilizer,bCat nuc transl,Dynein transport,Hsp70 activator,Autophagy HCS
C/C(=N\NC(=O)c1n[nH]c2c1CCC2)c1ccco1,.,-,-,.,.
CCCCCOc1ccc(Br)cc1/C(C)=N/NC1=NCCN1,-,-,-,-,+
COCCOC(=O)/C(C#N)=C/c1cn(Cc2ccccc2)nc1-c1cccnc1,-,-,-,-,-
CCOc1ccc(S(=O)(=O)NCc2ccc(C)cc2)c2cccnc12,-,-,-,-,-
CCN1CCN(c2cc(C)c3cc(NC(=O)c4ccc(OC)c(OC)c4)ccc3n2)CC1,-,.,-,-,+
COC(=O)c1sccc1NC(=S)N1CCN(c2cccc(C)c2C)CC1,15.0,-,-,-,-
C=CCOc1c(Cl)cc(C2NC(=O)NC(C)=C2C(=O)OC)cc1Cl (stereo not drawn),23,-,-,-,-
CCOC(=O)c1sc2nc(CSc3ccccc3)nc(N3CCCN(C)CC3)c2c1C,-,-,-,-,+
CCS(=O)(=O)CCSc1nc2ccccc2o1,-,.,-,-,-
CC1=CC=CC2=NC(=O)CC(C)(C(=O)O)N12 (stereo not drawn),-,-,-,-,-
O=[N+]([O-])c1ccc(-c2cn3nc(-c4ccccc4)c(-c4ccccc4)nc3n2)cc1,.,-,-,.,.
COc1ccccc1CNC(=O)C1CC(c2cccc([N+](=O)[O-])c2)=NO1 (stereo not drawn),48.5,-,-,-,-
C=CCN=C(NC#N)SC,.,-,-,.,.
COc1ccc2[nH]c(=O)c(CN(CC3CCCO3)C(=S)Nc3ccccc3)cc2c1 (stereo not drawn),-,-,-,-,-
S=c1[nH]nc(COc2ccccc2)n1/N=C/c1ccco1,-,-,-,-,-
CCOc1ccc(-c2nc(N)ncc2Oc2ccccc2Br)c(O)c1,-,.,-,-,-
CC(=O)N1CCCC1(C(=O)O)c1ccccc1 (stereo not drawn),.,-,-,.,.
COc1ccc(CCN(C)C(=O)C2CCN(Cc3cccc(OC)c3OC)CC2)cc1OC,-,-,-,-,-
Cc1ccc2c(c1)nnn2C1CCN(S(=O)(=O)c2ccc(C(=O)N3CC(C)CC(C)C3)cc2)CC1 (stereo not drawn),19.7,-,-,-,-
CCC1=Nc2cc(C(=O)NCc3ccco3)ccc2Sc2ccc(Cl)cc21,-,-,-,-,-
Cc1cc(NC(=O)CSc2nnc3c(C)cc4c(C)ccc(C)c4n23)no1,57,94,-,-,-
CCC1=Nc2cc(C(=O)NCCCOC(C)C)ccc2Sc2ccccc21,-,.,-,-,+
Cn1c(=O)[nH]c(=O)c2c1nc(Br)n2CCCSc1nc2ccccc2o1,24.6,.,-,-,-
COc1ccc(CNC(=O)CSc2nc3cccnc3s2)cc1,.,-,-,.,.
COc1ccc(CNc2cc(NCCCO)c([N+](=O)[O-])c3nonc23)cc1,-,-,-,-,-
SMILES,MT stabilizer,bCat nuc transl,Dynein transport,Hsp70 activator,Autophagy HCS
CCc1nnc(NC(=O)CSc2nnc(Cc3ccccc3)n2-c2ccccc2)s1,-,-,-,-,-
CCOc1ccccc1C1CC(=O)Nc2cc3c(cc21)OCO3 (stereo not drawn),29,-,-,-,-
Cc1cccc(N2CCN(C(=S)Nc3ccc4nc(N5CCN(C)CC5)cc(C)c4c3)CC2)c1C,-,-,-,-,+
Cc1cc(NC(c2ccc(Cl)cc2)c2ccc3cccnc3c2O)no1 (stereo not drawn),-,.,-,-,+
COc1ccc(OC)c(N=c2ssnc2Cl)c1,-,-,-4.7,-,-
CCNC(=S)N/N=C(\C)c1ccc(N2CCOCC2)cc1,-,-,-,-,+
Cc1nc(N2CCOCC2)sc1C=O,-,-,-,-,-
O=C(CCC1CCCN(C(=O)c2ccsc2)C1)N1CCN(c2ccccn2)CC1 (stereo not drawn),.,-,-,.,.
